The values below come from ChEMBL document CHEMBL3046065, “Metabolites of the fungistatic agent 2β-methoxyclovan-9α-ol by Macrophomina phaseolina” (J Agric Food Chem, 2011).

The subject of one data set is Botrytis cinerea. As to the kind of experiment: Antifungal activity against Botryotinia fuckeliana KUCC 869 assessed as growth inhibition at 200 ug/ml at 27 to 29 degC after 7 days by agar tube dilution method. It is filed as functional. The following applies: KUCC 869, 168 h, read-out: GI. The procedure, abridged:
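Agar tube dilution against B. cinerea isolated from infected strawberries. Compounds were taken from 1 mg/mL DMSO stocks into unsolidified Sabouraud agar at 200 μg/mL final. The agar was set as slants and inoculated with 4 mm plugs from 7-day-old culture, then incubated 7 days at 27–29 °C. Linear growth (mm) was measured and % inhibition calculated against control. Miconazole served as standard.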

The test system of data set [1] is Macrophomina phaseolina. Put plainly: Drug metabolism in Macrophomina phaseolina KUCC 730 assessed as transformation to oxidative metabolite, clovan-2-beta, 9-beta, 13-triol at 600 mg at 29 degC after 6 days by TLC analysis. It counts as ADME, organism-based. Particulars: in vivo, 144 h; call rule not given here. The procedure, abridged: (§1)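 Fungus kept on Sabouraud dextrose agar slants at 4 °C. Medium per 3 L water: glucose 30 g, peptone 15 g, yeast extract 15 g, KH2PO4 15 g, NaCl 15 g, glycerol 30 mL. Adjusted to pH 7.0 and autoclaved. Substrate in acetone, 20 mg per 100 mL flask, added to 24 h stage II cultures. Shaken at 200 rpm, 29 °C, 6 days. Daily TLC monitoring. Substrate-only and fungus-only controls were run.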

For data set [2], the system named is Macrophomina phaseolina. As to the kind of experiment: Drug metabolism in Macrophomina phaseolina KUCC 730 assessed as transformation to oxidative metabolite, clovan-2-beta, 9-alpha-diol at 600 mg at 29 degC after 6 days by TLC analysis. It is filed as ADME, organism-based. Particulars: in vivo, 144 h. Summed up:
as §1

The subject of data set [3] is Macrophomina phaseolina. Put plainly: Drug metabolism in Macrophomina phaseolina KUCC 730 assessed as transformation to oxidative metabolite, 2-beta-methoxyclovan-9-alpha-13-diol at 600 mg at 29 degC after 6 days by TLC analysis. It is filed as ADME, organism-based. Particulars: in vivo, 144 h. The procedure, abridged:
as §1

Data set [4] concerns Macrophomina phaseolina. As to the kind of experiment: Drug metabolism in Macrophomina phaseolina KUCC 730 assessed as transformation to oxidative metabolite, clovan-2-beta, 13-diol-9-one at 600 mg at 29 degC after 6 days by TLC analysis. It is filed as ADME, organism-based. The following applies: in vivo, 144 h. Summed up: as §1
For data set [5], the system named is Macrophomina phaseolina. Put plainly: Drug metabolism in Macrophomina phaseolina KUCC 730 assessed as transformation to oxidative metabolite, 2-beta-methoxyclovan-9-one at 600 mg at 29 degC after 6 days by TLC analysis. It is filed as ADME, organism-based. The following applies: in vivo, 144 h. The procedure, abridged:
as §1

For data set [6], the system named is Macrophomina phaseolina. As to the kind of experiment: Drug metabolism in Macrophomina phaseolina KUCC 730 assessed as transformation to oxidative metabolite, clovan-2-beta, 9-beta-diol at 600 mg at 29 degC after 6 days by TLC analysis. It is filed as ADME, organism-based. The following applies: in vivo, 144 h. Summed up: as §1

As for `C[C@@]12CC[C@H]3[C@](C)(CO)C[C@H](O)[C@@]3(CC[C@@H]1O)C2`, the inhibition of growth at 200 µg/mL in the data set with Botrytis cinerea was 11%.

In the case of `C[C@@]12CC[C@H]3[C@](C)(CO)C[C@H](O)[C@@]3(CCC1=O)C2`, in the data set with Botrytis cinerea, the inhibition of growth at 200 µg/mL came to 8%. On the same count and under the same terms, under `CO[C@H]1C[C@@](C)(CO)[C@@H]2CC[C@@]3(C)C[C@]12CC[C@H]3O` stands 17%; under `CC1(C)C[C@H](O)[C@]23CC[C@H](O)[C@@](C)(CC[C@@H]12)C3`, 32%; under `CO[C@H]1CC(C)(C)[C@@H]2CC[C@@]3(C)C[C@]12CCC3=O`, 71%. On to `CO[C@H]1CC(C)(C)[C@@H]2CC[C@@]3(C)C[C@]12CC[C@H]3O` [2BETA-METHOXYCLOVAN-9ALPHA-OL], for which the Drug metabolism entry with Macrophomina phaseolina [1], in the data set with Macrophomina phaseolina [2], in the data set on Macrophomina phaseolina [3], in the data set with Macrophomina phaseolina [4], in the data set with Macrophomina phaseolina [5] and with Macrophomina phaseolina [6] was “Active” throughout. In addition, the inhibition of growth at 200 µg/mL in the data set on Botrytis cinerea is 81%. On to `CC1(C)C[C@H](O)[C@]23CC[C@@H](O)[C@@](C)(CC[C@@H]12)C3` [CLOVANEDIOL], for which, in the data set on Botrytis cinerea, the inhibition of growth at 200 µg/mL came out at 59%.
